Calls of active or inactive are those of the source.
Columns and labels:
[1] = target: T1, Toll-like receptor 8 (Homo sapiens) (UniProt Q9NR97); assay: Agonist activity at TLR8 in human whole blood assessed as induction of TNF-alpha/IL-1beta by measuring increase in secreted alkaline phosphatase level pretreated for 24 hrs followed by HEK-TNF-alpha/IL-1beta reporter cell addition after 24 hrs by spectrophotometric method
T1 sequence (whole entry): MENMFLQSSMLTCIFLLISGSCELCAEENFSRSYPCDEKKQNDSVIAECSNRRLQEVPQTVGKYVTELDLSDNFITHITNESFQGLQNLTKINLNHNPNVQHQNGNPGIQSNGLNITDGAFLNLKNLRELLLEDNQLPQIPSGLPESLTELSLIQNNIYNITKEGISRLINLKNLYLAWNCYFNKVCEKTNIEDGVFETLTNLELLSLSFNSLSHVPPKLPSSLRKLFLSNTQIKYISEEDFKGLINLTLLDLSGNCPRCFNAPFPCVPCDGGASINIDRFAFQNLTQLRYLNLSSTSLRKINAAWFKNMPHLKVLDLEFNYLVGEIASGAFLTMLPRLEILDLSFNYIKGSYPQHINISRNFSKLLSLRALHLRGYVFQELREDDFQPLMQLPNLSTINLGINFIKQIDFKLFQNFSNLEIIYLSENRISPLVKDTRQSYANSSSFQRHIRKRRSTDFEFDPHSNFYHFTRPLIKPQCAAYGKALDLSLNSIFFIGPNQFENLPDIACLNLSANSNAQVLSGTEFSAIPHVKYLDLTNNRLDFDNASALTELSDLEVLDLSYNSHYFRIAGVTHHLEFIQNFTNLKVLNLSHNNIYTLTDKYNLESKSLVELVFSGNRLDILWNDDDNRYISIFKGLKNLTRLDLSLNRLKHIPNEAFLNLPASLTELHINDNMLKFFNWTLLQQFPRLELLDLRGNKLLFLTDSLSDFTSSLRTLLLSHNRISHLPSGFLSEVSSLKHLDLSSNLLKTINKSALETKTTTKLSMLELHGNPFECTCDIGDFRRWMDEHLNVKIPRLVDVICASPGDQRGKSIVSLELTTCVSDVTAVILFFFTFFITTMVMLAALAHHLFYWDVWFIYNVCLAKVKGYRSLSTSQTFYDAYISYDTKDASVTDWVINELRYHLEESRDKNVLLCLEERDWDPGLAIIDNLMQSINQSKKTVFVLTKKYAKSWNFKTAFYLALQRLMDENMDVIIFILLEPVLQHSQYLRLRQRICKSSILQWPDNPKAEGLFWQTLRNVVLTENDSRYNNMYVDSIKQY
In short: (§1)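 Heparinized human whole blood, diluted 1:2 in RPMI with 10% FBS, was incubated with serial compound dilutions at 37°C for 24 h. Supernatant was moved by liquid handler onto HEK-IFNα/β, HEK-IFNγ or HEK-TNFα/IL-1β reporter cells (1x10⁶ cells/mL, DMEM with 10% FBS) for 24 h at 37°C. Plates were washed and given detection medium for 16 h, then sAP read at 620 nm. Calibration used serum spiked with IFN-α, IFN-γ or TNF-α.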

[2] = target: T1, Toll-like receptor 8 (Homo sapiens); assay: Agonist activity at TLR8 in human […] conventional dendritic cells assessed as upregulation of CD80 expression after 16 hrs by efluor 780 dye based flow cytometry
In short: (§2)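 Human PBMCs were incubated with serial compound dilutions at 37 °C for 16 h, with DMSO controls. Cells were stained with eFluor780 viability dye, then lineage and DC antibodies plus CD80 PE, and fixed. 250,000 gated events were acquired. pDCs were gated as Live Lin⁻ CD123⁺ CD303⁺ CD304⁺ HLA-DR⁺. cDCs were gated as Lin⁻ CD1c⁺ CD141⁻ CD11c⁺ HLA-DR⁺ or Lin⁻ CD141⁺ CD1c⁻ HLA-DR⁺. Median fluorescence intensity was quantified.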

[3] = target: T2, Toll-like receptor 7 (Homo sapiens) (UniProt Q9NYK1); assay: Agonist activity at TLR7 in human plasmacytoid dendritic cells assessed as upregulation of CD80 expression after 16 hrs by efluor 780 dye based flow cytometry; in short: as §2
T2 sequence (whole entry): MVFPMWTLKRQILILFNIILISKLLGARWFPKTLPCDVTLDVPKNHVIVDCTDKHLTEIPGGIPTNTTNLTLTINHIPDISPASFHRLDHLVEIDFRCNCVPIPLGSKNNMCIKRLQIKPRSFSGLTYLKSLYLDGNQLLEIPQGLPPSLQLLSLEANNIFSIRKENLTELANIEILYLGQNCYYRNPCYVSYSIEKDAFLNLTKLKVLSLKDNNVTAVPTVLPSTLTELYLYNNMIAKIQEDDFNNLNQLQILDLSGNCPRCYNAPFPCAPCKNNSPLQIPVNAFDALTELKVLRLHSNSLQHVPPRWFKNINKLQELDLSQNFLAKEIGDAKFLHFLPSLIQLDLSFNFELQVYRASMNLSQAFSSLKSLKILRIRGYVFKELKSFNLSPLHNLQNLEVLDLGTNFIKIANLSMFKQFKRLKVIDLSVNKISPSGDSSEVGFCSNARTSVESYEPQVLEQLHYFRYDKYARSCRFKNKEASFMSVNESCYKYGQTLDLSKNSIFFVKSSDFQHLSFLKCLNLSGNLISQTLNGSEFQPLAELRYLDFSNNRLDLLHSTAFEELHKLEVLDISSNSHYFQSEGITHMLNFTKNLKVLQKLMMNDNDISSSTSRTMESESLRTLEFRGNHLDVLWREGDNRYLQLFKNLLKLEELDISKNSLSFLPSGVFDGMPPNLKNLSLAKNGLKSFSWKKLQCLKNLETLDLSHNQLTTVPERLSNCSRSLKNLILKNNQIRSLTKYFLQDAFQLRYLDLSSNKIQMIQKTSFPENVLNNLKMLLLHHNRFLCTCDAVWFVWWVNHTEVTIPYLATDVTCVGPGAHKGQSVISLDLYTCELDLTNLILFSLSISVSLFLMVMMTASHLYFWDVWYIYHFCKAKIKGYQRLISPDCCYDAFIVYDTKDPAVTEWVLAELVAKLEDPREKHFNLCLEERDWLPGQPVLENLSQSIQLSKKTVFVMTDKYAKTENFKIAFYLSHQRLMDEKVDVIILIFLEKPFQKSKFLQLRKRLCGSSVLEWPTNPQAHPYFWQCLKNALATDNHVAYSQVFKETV

[4] = target: T2, Toll-like receptor 7 (Homo sapiens); assay: Agonist activity at TLR7 in human whole blood assessed as induction of IFN-alpha/beta by measuring increase in secreted alkaline phosphatase level pretreated for 24 hrs followed by HEK-IFN-alpha/beta reporter cell addition after 24 hrs by spectrophotometric method; in short: as §1
[5] = target: T1, Toll-like receptor 8 (Homo sapiens); assay: Agonist activity at TLR8 in human whole blood assessed as induction of IFN-gamma by measuring increase in secreted alkaline phosphatase level pretreated for 24 hrs followed by HEK-IFN-gamma reporter cell addition after 24 hrs by spectrophotometric method; in short: as §1

Measured: Activity

CCCCNc1nc(N)nc(C)c1CCCN1CCOCC1
active: all assays above

From ChEMBL document CHEMBL4007404, “Identification of High-Potency Human TLR8 and Dual TLR7/TLR8 Agonists in Pyrimidine-2,4-diamines” (J Med Chem, 2017)
